Experimental data as given in ChEMBL document CHEMBL1833957, “P1-substituted symmetry-based human immunodeficiency virus protease inhibitors with potent antiviral activity against drug-resistant viruses” (J Med Chem, 2011).
In brackets after ≈: the same amount, converted by molar mass.

Tests used:
[1] = tested on: Human immunodeficiency virus 1; assay: Antiviral activity against wild type HIV1 pNL4-3 infected in human MT4 cells assessed as inhibition of virus-induced cell death after 5 days by MTT assay in presence of 50% human serum; format: functional, organism-based; settings: Human immunodeficiency virus 1, pNL4-3, MT4, 120 h
[2] = tested on: Human immunodeficiency virus 1; assay: Antiviral activity against HIV1 A17 harboring protease L10F, V32I, M46I, I47V, Q58E and I84V mutant infected in human MT4 cells assessed as inhibition of virus-induced cell death after 5 days by MTT assay relative to wild type HIV1 pNL4-3; format: functional
[3] = tested on: Human immunodeficiency virus 1; assay: Antiviral activity against HIV1 B26 harboring protease L33F, K45I, M46I, I50V, A71V and V82F mutant infected in human MT4 cells assessed as inhibition of virus-induced cell death after 5 days by MTT assay relative to wild type HIV1 pNL4-3; format: functional
[4] = tested on: Human immunodeficiency virus 1; assay: (§1) Antiviral activity against HIV1 isolate 1 harboring protease L10I, E35D, N37D, M46I, I54V, G57R, L63P, A71V, T74P, I84V, L90M, I93L mutant infected in human MT4 cells assessed as inhibition of virus-induced cell death after 5 days by MTT assay relative to wild type HIV1 pNL4-3; format: functional
[5] = tested on: Human immunodeficiency virus 1; assay: as §1, with “HIV1” for “HIV1 isolate 1”, “I13V, G16A, Q18H, L33F,” for “E35D,”, “G57R, Q61H,I62V,” for “G57R,”, “A71L, I72T, L76V, V77I, V82A, N88G,” for “A71V, T74P, I84V,”; format: functional
[6] = Oral bioavailability in rat at 5 mg/kg; format: ADME, organism-based; settings: in vivo
[7] = Cmax in rat at 5 mg/kg, po; format: ADME, organism-based; set-up: dose 5 mg/kg, route oral; settings: in vivo
In short: (§2)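 Rats given a single 5 mg/kg oral dose with no ritonavir. Plasma Cmax is reported in μg/mL and AUC in μg h/mL.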

[8] = AUC in rat at 5 mg/kg, po; format: ADME, organism-based; set-up: dose 5 mg/kg, route oral; settings: plasma; in short: as §2
[9] = Metabolic stability in human liver microsomes assessed as disappearance of the compound after 20 mins; format: ADME, Microsome; settings: read-out: Drug metabolism
[10] = Aqueous solubility of the compound; format: physicochemical; settings: buffer
[11] = Permeability of the compound; format: ADME; settings: not told; read-out: permeability
[12] = tested on: Human immunodeficiency virus 1; assay: Antiviral activity against wild type HIV1 pNL4-3 infected in human MT4 cells assessed as inhibition of virus-induced cell death after 5 days by MTT assay; format: functional, organism-based; settings: Human immunodeficiency virus 1, pNL4-3, MT4, 120 h
In short: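 EC50 measured against wild-type virus in MT-4 cells, with no human serum added.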

COC(=O)N[C@H](C(=O)N[C@@H](Cc1ccccc1)C[C@H](O)[C@H](Cc1ccc(-c2cncc(F)c2)cc1)NC(=O)[C@@H](NC(=O)OC)C(C)(C)C)C(C)(C)C
EC50 [1]: 24 nM | fold change (FC) [2]: 3 | fold change (FC) [3]: 3 | fold change (FC) [4]: 38 | fold change (FC) [5]: 2 | bioavailability [6]: 13% | Cmax [7]: 110 ng/mL | AUC [8]: 160 ng·h/mL | metabolised at 20 min [9]: 40% | solubility [10]: 10.4 µM (≈ 7.51 µg/mL) | Papp [11]: 7.3 ×10⁻⁶ cm/s | EC50 [12]: 4 nM
